The results in this text go back to ChEMBL document CHEMBL1649362, “Cytotoxic triterpenoids from Maytenus retusa” (J Nat Prod, 2010).

Usually inhibition stands for how much of the control response was suppressed. A high value points to a response far below the control. One may read the IC50 as the concentration needed to halve the response being measured. High values mean lower potency, low ones higher potency.

The test system of one assay is MCF7. The assay can be described thus: Cytotoxicity against human MCF7 cells at 30 uM after 48 hrs by MTT assay. Format: functional. Conditions: MCF7, 48 h. In outline:
(§1)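 MCF-7 cells (ATCC) maintained in DMEM with 10% FBS and plated at 10 000 cells/well. MTT (0.5 mg/mL final) then incubated 3 h at 37 °C. Formazan solubilized in 20% SDS/0.02 M HCl and absorbance read at 570 nm. IC50 from nonlinear regression.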
On the technique in general: Formazan colour is commonly taken as a measure of viable cells.
The compound `COc1c(O)cc2c(c1C(=O)O)C(=O)C=C1[C@@]2(C)CC[C@@]2(C)[C@@H]3C[C@@H](C)C(=O)C[C@]3(C)CC[C@]12C` registered an inhibition at 30 µM of 11%.

Take `CC1=C2C3C(=O)C=C4C(=CC(=O)C(O)=C4C)[C@]3(C)CC[C@@]2(C)[C@@H]2C[C@@H](C)C(=O)C[C@]2(C)C1` (stereo partly specified): the inhibition at 30 µM is 5%.

Regarding `COC(=O)[C@]1(C)CC[C@]2(C)CC[C@]3(C)C4CC(=O)c5cc(O)c(O)cc5[C@]4(C)CC[C@@]3(C)[C@@H]2C1` (stereo partly specified), the inhibition at 30 µM amounted to 44%.

`CC1=C(O)C(=O)C=C2C1=CC=C1[C@@]2(C)CC[C@@]2(C)[C@@H]3C[C@@](C)(O)C(=O)C[C@]3(C)CC[C@]12C` registered an inhibition at 30 µM of 100%.

Another assay has as its system MCF7. The experiment in a line: Cytotoxicity against human MCF7 cells after 48 hrs by MTT assay. Format: functional, cell-based. The note with it: MCF7, 48 h. The method in brief:
as §1
`CC1=C(O)C(=O)C=C2C1=CC=C1[C@@]2(C)CC[C@@]2(C)[C@@H]3C[C@@](C)(O)C(=O)C[C@]3(C)CC[C@]12C` returned an IC50 of 1400 nM.

For the next assay, the system named is HL-60. The assay can be described thus: Cytotoxicity against human HL60 cells at 10 uM after 48 hrs by MTT assay. Type of assay: functional. The note with it: HL-60, 48 h. The method in brief: (§2)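 HL60 cells (ATCC) grown in RPMI with 10% FBS and seeded at 10 000 cells/well. After 48 h exposure, MTT added (0.5 mg/mL final) for 3 h at 37 °C. Formazan dissolved in SDS-HCl (20% SDS, 0.02 M HCl) and read at 570 nm. IC50 obtained by nonlinear regression.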
In turn, `COc1c(O)cc2c(c1C(=O)O)C(=O)C=C1[C@@]2(C)CC[C@@]2(C)[C@@H]3C[C@@H](C)C(=O)C[C@]3(C)CC[C@]12C` registered an inhibition at 10 µM of 57%.

Take `CC1=C2C3C(=O)C=C4C(=CC(=O)C(O)=C4C)[C@]3(C)CC[C@@]2(C)[C@@H]2C[C@@H](C)C(=O)C[C@]2(C)C1` (stereo partly specified): the inhibition at 10 µM was determined as 0%.

With `COC(=O)[C@]1(C)CC[C@]2(C)CC[C@]3(C)C4CC(=O)c5cc(O)c(O)cc5[C@]4(C)CC[C@@]3(C)[C@@H]2C1` (stereo partly specified), at 10 µM the inhibition was 64%.

In turn, `CC1=C(O)C(=O)C=C2C1=CC=C1[C@@]2(C)CC[C@@]2(C)[C@@H]3C[C@@](C)(O)C(=O)C[C@]3(C)CC[C@]12C` returned an inhibition at 10 µM of 89%.

A further assay relates to HL-60. The assay can be described thus: Cytotoxicity against human HL60 cells after 48 hrs by MTT assay. Format: functional, cell-based. Conditions: HL-60, 48 h. The method in brief:
as §2
Compound `CC1=C(O)C(=O)C=C2C1=CC=C1[C@@]2(C)CC[C@@]2(C)[C@@H]3C[C@@](C)(O)C(=O)C[C@]3(C)CC[C@]12C` came in with an IC50 of 200 nM.

For the next assay, the system named is HL-60. The assay can be described thus: Cytotoxicity against human HL60 cells at 1 uM after 48 hrs by MTT assay. Format: functional. The note with it: HL-60, 48 h. In outline: as §2
As for `COc1c(O)cc2c(c1C(=O)O)C(=O)C=C1[C@@]2(C)CC[C@@]2(C)[C@@H]3C[C@@H](C)C(=O)C[C@]3(C)CC[C@]12C`, the inhibition at 1 µM was found to be 78%.

Take `CC1=C2C3C(=O)C=C4C(=CC(=O)C(O)=C4C)[C@]3(C)CC[C@@]2(C)[C@@H]2C[C@@H](C)C(=O)C[C@]2(C)C1` (stereo partly specified): the inhibition at 1 µM was determined as 0%.

With `COC(=O)[C@]1(C)CC[C@]2(C)CC[C@]3(C)C4CC(=O)c5cc(O)c(O)cc5[C@]4(C)CC[C@@]3(C)[C@@H]2C1` (stereo partly specified), at 1 µM the inhibition was 35%.

`CC1=C(O)C(=O)C=C2C1=CC=C1[C@@]2(C)CC[C@@]2(C)[C@@H]3C[C@@](C)(O)C(=O)C[C@]3(C)CC[C@]12C` showed an inhibition at 1 µM of 80%.

The subject of a further assay is MCF7. The experiment in a line: Cytotoxicity against human MCF7 cells at 10 uM after 48 hrs by MTT assay. Type of assay: functional. The note with it: MCF7, 48 h. In outline:
as §1
`COc1c(O)cc2c(c1C(=O)O)C(=O)C=C1[C@@]2(C)CC[C@@]2(C)[C@@H]3C[C@@H](C)C(=O)C[C@]3(C)CC[C@]12C` yielded an inhibition at 10 µM of 17%.

Compound `CC1=C2C3C(=O)C=C4C(=CC(=O)C(O)=C4C)[C@]3(C)CC[C@@]2(C)[C@@H]2C[C@@H](C)C(=O)C[C@]2(C)C1` (stereo partly specified) gave an inhibition at 10 µM of 11%.

`COC(=O)[C@]1(C)CC[C@]2(C)CC[C@]3(C)C4CC(=O)c5cc(O)c(O)cc5[C@]4(C)CC[C@@]3(C)[C@@H]2C1` (stereo partly specified) yielded an inhibition at 10 µM of 0%.

On to `CC1=C(O)C(=O)C=C2C1=CC=C1[C@@]2(C)CC[C@@]2(C)[C@@H]3C[C@@](C)(O)C(=O)C[C@]3(C)CC[C@]12C`, for which 10 µM produced 100% inhibition.

For another assay, the system named is MCF7. The assay can be described thus: Cytotoxicity against human MCF7 cells at 1 uM after 48 hrs by MTT assay. The note with it: MCF7, 48 h. Type of assay: functional. In outline: as §1
`COc1c(O)cc2c(c1C(=O)O)C(=O)C=C1[C@@]2(C)CC[C@@]2(C)[C@@H]3C[C@@H](C)C(=O)C[C@]3(C)CC[C@]12C` registered an inhibition at 1 µM of 15%.

Consider `CC1=C2C3C(=O)C=C4C(=CC(=O)C(O)=C4C)[C@]3(C)CC[C@@]2(C)[C@@H]2C[C@@H](C)C(=O)C[C@]2(C)C1` (stereo partly specified), for which the inhibition at 1 µM turned out to be 9%.

For `COC(=O)[C@]1(C)CC[C@]2(C)CC[C@]3(C)C4CC(=O)c5cc(O)c(O)cc5[C@]4(C)CC[C@@]3(C)[C@@H]2C1` (stereo partly specified), at 1 µM the inhibition was 4%.

`CC1=C(O)C(=O)C=C2C1=CC=C1[C@@]2(C)CC[C@@]2(C)[C@@H]3C[C@@](C)(O)C(=O)C[C@]3(C)CC[C@]12C` had an inhibition at 1 µM of 21%.

The next assay has as its system HL-60. The assay can be described thus: Cytotoxicity against human HL60 cells at 30 uM after 48 hrs by MTT assay. The note with it: HL-60, 48 h. Format: functional. The method in brief: as §2
In the case of `COc1c(O)cc2c(c1C(=O)O)C(=O)C=C1[C@@]2(C)CC[C@@]2(C)[C@@H]3C[C@@H](C)C(=O)C[C@]3(C)CC[C@]12C`, 30 µM produced 59% inhibition.

`CC1=C2C3C(=O)C=C4C(=CC(=O)C(O)=C4C)[C@]3(C)CC[C@@]2(C)[C@@H]2C[C@@H](C)C(=O)C[C@]2(C)C1` (stereo partly specified) came in with an inhibition at 30 µM of 51%.

The compound `COC(=O)[C@]1(C)CC[C@]2(C)CC[C@]3(C)C4CC(=O)c5cc(O)c(O)cc5[C@]4(C)CC[C@@]3(C)[C@@H]2C1` (stereo partly specified) had an inhibition at 30 µM of 65%.

As for `CC1=C(O)C(=O)C=C2C1=CC=C1[C@@]2(C)CC[C@@]2(C)[C@@H]3C[C@@](C)(O)C(=O)C[C@]3(C)CC[C@]12C`, the inhibition at 30 µM turned out to be 90%.
